Bioassay records as filed in PubChem.
Only some compounds are listed: those with a hit (about 3.7% of all), similar ones and a draw of the others.
Efa HMGR inh: inhibitors of E. faecalis class II HMGR, primary screen, biochemical, Enterococcus faecalis; 190,000 tested, 0.41% active; inhibition, % at 10 µM; HMG-CoA reductase (Enterococcus faecalis, mvaE); purified E. faecalis HMGR, NADPH absorbance 340 nm kinetic;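 active = inhibition above a set limit, the median over all tested compounds plus 3 SD, cut at about 9.5% in these data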;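 also: enzyme runs in reverse so mevalonate oxidation gives rising NADPH absorbance; 0% = complete reaction with DMSO and 100% = background rate lacking mevalonate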
RAM network inh: inhibitors of the yeast RAM network, primary screen, dse1pr::URA3 reporter, 5-FOA selection; S. cerevisiae dse1pr::URA3 reporter, 5-FOA growth OD615, 2 d; analog-sensitive cbk1-as2 kinase mutant strain; inhibition, % at 50 µM; 190,000 tested, 1.8% active;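 active = inhibition above a set limit, 3 SD over mean compound inhibition, cut at about 8.4% in these data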;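 also: 0% = DMSO-only wells with no growth and 100% = 10 µM 1-NA-PP1 full growth; inhibition rescues growth on 5-FOA so higher OD means more RAM inhibition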
INS promoter inh: inhibitors of insulin promoter-driven GFP, primary screen, imaging, TRM-6 cells (human fetal islet line), eGFP reporter, cell count; reporter expression induced with tamoxifen; inhibition, % at 2 µM; 130,000 tested, 0.9% active;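 active = inhibition above the mean plus 3 SD, with well images judged a real hit on visual review, cut at about 60% in these data, passing the limit was not always enough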
BB579 growth dn: growth inhibitors of yeast BB579 in restrictive medium, primary screen, yeast lifespan-shortening project, S. cerevisiae. 140,000 tested, 0.51% active. inhibition, % at 10 µM. OD615, 48 h;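 active = inhibition above a set limit, 3 SD over the mean compound inhibition, cut at about 44% in these data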
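System: Saccharomyces cerevisiae DeaD strain BB579, replicative lifespan model yeast. Buffer or medium: restrictive glucose-based CSMM-D medium. Doses: one dose, 10 µM compound with 0.25% DMSO. Timing: 4 h preincubation and 48 h exposure at 30 °C. Detection: turbidity as optical density at 615 nm. Benchmarks: amphotericin B 10 µg/mL, positive.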
Yeast lifespan up: compounds extending yeast replicative lifespan, primary screen, S. cerevisiae, OD615. inhibition of the nicotinamide effect, % at 10 µM. AID 775, 2007. 130,000 tested, 0.68% active. S. cerevisiae growth with nicotinamide; deaD strain in restrictive glucose medium;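 active = inhibition above a set limit, placed 3 SD over the median of all compounds, cut at about 26% in these data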;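 also: 0% = nicotinamide-treated wells and 100% = cells grown without nicotinamide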
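Measured by: optical density (absorbance) at 615 nm; System: modified budding yeast, DeaD strain; Medium: restrictive CSMM-D dextrose medium; Timing: 4 h preincubation then 48 h treatment at 30 °C.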
* marks the source's active call; other numbers are inactive results; ? = inconclusive; . = no result given.

SMILES | Efa HMGR inh | RAM network inh | INS promoter inh | BB579 growth dn | Yeast lifespan up
O=C(CCCn1c(=O)[nH]c2ccc(Br)cc2c1=O)NCc1ccc(Cl)cc1 | -7.3 | 0.8 | . | . | .
CCOC(=O)CSc1nnc(CNC(=O)c2ccc(S(=O)(=O)N3CCCC3)cc2)n1C | -0.9 | -0.7 | 90.0* | 0.2 | -18.6
CC(C)NS(=O)(=O)c1ccc(OCC(=O)Nc2ccc(F)cc2F)cc1 | 2.8 | 2.2 | 26.7 | -39.6 | 48.7*
COc1cc([N+](=O)[O-])c(C(=O)N2CCOCC2)c([N+](=O)[O-])c1 | -0.9 | 1.8 | 44.8 | 18.2 | -0.2
CC(=O)c1cnc(Nc2cccc(C)c2)s1 | 1.5 | 0.0 | ? | . | .
CCS(=O)(=O)N1CCC(c2nc(-c3ccc(C)cc3)no2)CC1 | 1.5 | -0.1 | . | 2.2 | 59.9*
COc1cccc(-c2cc(C(=O)N3CC4(C)CC3CC(C)(C)C4)no2)c1 (stereo not given) | -4.7 | 10.3* | . | -72.0 | 1.0
COCCNS(=O)(=O)c1cc(OC)ccc1OC | -4.1 | 0.9 | 26.3 | . | .
Cc1c(Cl)c(-c2n[nH]c(=S)n2-c2ccc(F)cc2)nn1C | 11.0* | -0.6 | -7.7 | -49.3 | -7.9
COC(=O)c1ccccc1NS(=O)(=O)c1ccc(Cl)nc1 | -5.9 | 2.1 | . | . | .
O=C(CCSc1nnc2scc(-c3ccccc3)n12)NCc1ccc2c(c1)OCO2 | -1.3 | 10.1* | -21.2 | -46.2 | -0.8
Cc1nn(Cc2ccc(Cl)c(Cl)c2)c(C)c1NC(=O)c1cc(-c2ccco2)on1 | 4.5 | 5.8 | . | -28.7 | -0.7
COc1ccc(/C=N/Nc2nccnc2Cl)c(OC)c1 | 18.4* | 0.7 | . | . | .
COc1ccc(C(c2sc3nc(C)nn3c2O)N2CCC(C(N)=O)CC2)cc1OC (stereo not given) | -2.9 | -1.6 | 80.0* | -2.8 | -5.7
CCN(CC)c1ccc(/C=N/NC(=S)NCc2ccco2)cc1 | -1.7 | 0.0 | 100.0* | 2.1 | -4.0
CCC(=O)Nc1ccccc1C(=O)OCC(=O)c1ccccc1 | 1.9 | -0.3 | -22.9 | -10.9 | -19.4
Cn1c(=O)[nH]c(=O)c2c1nc(CN1CCN(c3cccc(Cl)c3)CC1)n2CCCc1ccccc1 | -12.1 | 9.5* | . | -37.0 | -8.6
COc1ccc(Nc2c3c(nc4c(-c5ccccc5)c(C)nn24)CCC3)cc1 | 1.5 | 0.6 | 90.8* | -18.4 | 4.2
CCCNC(=O)OCCC12CC3CC(CC(C3)C1)C2 | -3.5 | -1.1 | 69.2* | -44.4 | 20.5
O=c1oc2ccccc2c(O)c1/C=C1\C=Nc2ccccc21 | -4.9 | 2.4 | 28.0 | 86.3* | -3.9
Nc1cc2c(cc1C(=O)c1ccccc1)OCCO2 | -3.5 | -0.8 | 17.6 | -28.2 | -20.4
CSc1nc(-c2ccccc2)nn1C(=O)c1ccc(Cl)cc1 | 1.9 | 7.4 | 4.0 | -19.7 | -0.4
CCOc1ccc(NC(=O)c2ccc3snnc3c2)cc1 | 0.1 | 1.6 | ? | -13.9 | .
COc1ccc(CC(=O)NNC(=O)c2cccs2)cc1 | -5.8 | 0.6 | 3.5 | -23.4 | -0.6
CNc1nc(-c2ccccc2)nc(-c2ccc(OC)cc2)c1C#N | 12.7* | 4.8 | . | . | .
SMILES | Efa HMGR inh | RAM network inh | INS promoter inh | BB579 growth dn | Yeast lifespan up
COCCN(Cc1cc2cc3c(cc2nc1Cl)OCO3)C(=O)c1ccc(C)cc1 | 0.4 | 1.1 | -12.5 | . | .
CCOC(=O)CSc1nnc(CNC(=O)c2ccc(S(=O)(=O)N3CCOCC3)cc2)n1C | -2.9 | -0.3 | . | . | .
N=c1ncn(Cc2ccccc2)c2nc(SCCOc3ccccc3)[nH]c12 | -1.3 | 5.6 | . | -8.4 | 3.6
COc1cccc(C(=O)NC2=NCCS2)c1 | -2.4 | 1.4 | 75.0* | 18.8 | -8.7
O=C(Nc1ccon1)c1cccc(S(=O)(=O)N2CCCCC2)c1 | -0.7 | 3.8 | . | . | .
CCNC(=O)Nn1c(-c2ccccc2)nc2ccccc2c1=O | -6.2 | 1.1 | -23.1 | -28.4 | -9.4
Cc1cccc2cc(CN(CCCN(C)C)C(=S)NCCc3ccccc3)c(=O)[nH]c12 | -5.9 | -0.2 | . | . | .
Nc1ccc(O)cc1C(=O)OCC(=O)c1ccc(C2CCCCC2)cc1 | -1.3 | 10.2* | -21.4 | -43.6 | 8.4
O=C(CSc1nnc(NC(=O)Cc2ccc(F)cc2)s1)NCc1ccco1 | 5.7 | 2.7 | 91.7* | . | .
COC(=O)C1=C(C)N(Cc2ccco2)C(=O)N[C@H]1c1cccc(C(F)(F)F)c1 | -6.4 | 0.5 | 4.5 | -0.9 | 10.5
CC1CC(C)(C)NC(=S)N1CCCC(=O)N1CCN(c2ccccc2F)CC1 (stereo not given) | -1.4 | 0.3 | -16.2 | 4.0 | -0.1
CC(C)NS(=O)(=O)c1ccc(OCC(=O)Nc2ccccc2F)cc1 | -2.1 | 2.0 | 43.8 | -31.9 | -0.5
CC(C)(C)NS(=O)(=O)c1cc(C(=O)Nc2sccc2C#N)ccc1Cl | -7.3 | 3.2 | 0.0 | 1.1 | -1.3
C#Cc1ccc([C@@H]2C=C(C(=O)OCC=C)O[C@H](OCc3ccc(CO)cc3)C2)cc1 | -2.9 | 10.3* | . | . | .
COCCCNc1nc(=S)[nH]c2cc(OC)c(OC)cc12 | -1.3 | 1.6 | . | -52.5 | -2.4
COCCNC(=O)C(c1ccccc1C)N(C(=O)Cn1nnc2ccccc21)c1cccnc1 (stereo not given) | 15.0* | 0.0 | -225.0 | -17.1 | .
N#C/C(=N/O)c1nc(-c2ccc(F)cc2)cs1 | -1.7 | -1.5 | -66.7 | 54.0* | -3.2
Cc1ccc(S(=O)(=O)c2cc3ccccc3nc2N)cc1 | -3.4 | 1.0 | . | . | .
COc1ccccc1OCCCCCc1c(C)n[nH]c1C | 4.2 | 1.1 | 11.5 | -31.3 | -10.2
Cc1ccc(SCCNC(=S)Nc2cc(C)ccc2C)cc1 | -4.8 | 8.9* | 24.1 | 7.9 | -13.0
O=C(Oc1c(CN2CCOCC2)cc(Cl)c2cccnc12)c1ccc(F)cc1 | -0.6 | -0.7 | -5.0 | 10.8 | 28.5*
O=C(Nc1ccccc1)C1=C[C@@H](c2ccccc2)C[C@@H](OCc2ccc(CO)cc2)O1 | -0.7 | 9.9* | . | . | .
COc1ccc(/C=C/C(=O)NCC2COc3ccccc3O2)cc1OC (stereo not given) | 9.5* | -1.1 | . | . | .
COc1ccc(-n2c(SCC#N)nnc2-c2ccc(NS(=O)(=O)c3ccc(C)cc3)cc2)cc1 | -7.2 | 8.5* | . | -43.1 | -5.4
O=S(=O)(/C=C/c1ccccc1)NC1CCCCCCC1 | -0.4 | 2.0 | -23.1 | -46.3 | 26.6*
Cc1csc(NC(=O)c2cncc(Br)c2)n1 | -9.1 | 0.4 | . | . | .
c1cc2c(cc1C1CCCCC1)c1c3n2CCCNC3CCC1 (stereo not given) | 3.1 | -0.9 | -66.7 | 68.1* | .
O=C(CSc1nc2ccccc2s1)c1cc2ccccc2o1 | -12.8 | 9.4* | -85.7 | -23.3 | -5.2
COCCn1c(SCC(=O)Nc2ccccc2)nc2c(oc3ccccc32)c1=O | -6.7 | -0.4 | 3.7 | . | .
